In data set [1] the test system is B16-F10. The experiment in a line: Antitumor activity against mouse B16F10 cells implanted in C57BL/6 mouse assessed as reduction in metastatic tumor nodules on lungs at 1 mg/kg, ip administered daily up to 10 days measured on day 21. Type of data set: functional, organism-based. The gist of the method:
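C57BL/6 mice, 8–12 weeks, given 1 × 10^5 B16F10 cells by tail vein; 1 mg/kg i.p. daily from day 0 (before inoculation) to day 10, vehicle PBS with 1% DMSO and 50 μM charcoal-stripped mouse serum albumin; sacrifice day 21, lung nodules counted; one-way ANOVA with Bonferroni.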

Data set [2] deals with 4T1. Nature of the data set: Growth inhibition of mouse 4T1 cells at 10 uM after 48 hrs by CellTiter blue assay. The conditions noted are these: 4t1, 48 h. Type of data set: cell-based.
In data set [3] the target is T1, Autotaxin (Homo sapiens, UniProt Q13822). The experiment in a line: Inhibition of recombinant human C-terminal FLAg-tagged ATX nucleotide pyrophosphate phosphatase activity expressed in baculovirus infected sf9 cells using pNP-TMP as substrate measured every 2 mins for 1 hr by fluorescence assay.
Data set [4] addresses Lysophosphatidic acid receptor 2 (Homo sapiens) (UniProt Q9HBW0). The experiment in a line: Antagonist activity at LPA2 receptor (unknown origin) expressed in MEF cells assessed as inhibition of LPA-induced intracellular calcium level up to 100 uM measured every 3.42 secs for 70 secs by Fura-2-AM dye based fluorescence assay. It is filed as functional, cell-based.
Data set [5] has as its target T2, Ectonucleotide pyrophosphatase/phosphodiesterase family member 7 (Homo sapiens) (UniProt Q6UWV6).
T2 sequence (whole entry): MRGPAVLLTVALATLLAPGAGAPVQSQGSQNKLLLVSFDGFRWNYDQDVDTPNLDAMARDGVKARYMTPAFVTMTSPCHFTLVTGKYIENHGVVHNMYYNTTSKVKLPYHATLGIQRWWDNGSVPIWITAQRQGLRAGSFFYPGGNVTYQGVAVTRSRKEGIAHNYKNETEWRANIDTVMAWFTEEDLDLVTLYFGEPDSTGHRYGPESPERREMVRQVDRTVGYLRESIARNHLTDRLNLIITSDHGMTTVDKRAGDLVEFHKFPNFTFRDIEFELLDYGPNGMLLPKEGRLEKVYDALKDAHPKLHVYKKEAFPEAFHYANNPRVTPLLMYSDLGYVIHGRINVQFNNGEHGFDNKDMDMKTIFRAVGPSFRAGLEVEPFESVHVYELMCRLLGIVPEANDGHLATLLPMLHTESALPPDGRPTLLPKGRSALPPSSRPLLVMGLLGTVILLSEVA
Nature of the data set: Inhibition of ENPP7 (unknown origin) using pNPPC as substrate measured every 2 mins for 1 hr by […]. Summed up: (§1)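 10 nM ENPP6 or ENPP7, 10 μM pNPPC, compound 0–10 μM, triplicate; ENPP6 buffer 100 mM Tris, 500 mM NaCl, 0.05% Triton pH 9.0; ENPP7 buffer 50 mM Tris, 150 mM NaCl, 10 mM taurocholate pH 8.5; 405 nm absorbance every 2 min for 1 h.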

Data set [6] addresses Lysophosphatidic acid receptor 5 (Homo sapiens) (UniProt Q9H1C0). Nature of the data set: Antagonist activity at FLAG-tagged LPA5 receptor (unknown origin) expressed in rat B103 cells assessed as inhibition of LPA-induced intracellular calcium level up to 100 uM measured every 3.42 secs for 70 secs by Fura-2-AM dye based fluorescence assay. It is filed as functional, cell-based.

The target of data set [7] is Lysophosphatidic acid receptor 4 (Homo sapiens) (UniProt Q99677). The experiment in a line: Antagonist activity at LPA4 receptor (unknown origin) expressed in CHO cells assessed as inhibition of LPA-induced intracellular calcium level up to 100 uM measured every 3.42 secs for 70 secs by Fura-2-AM dye based fluorescence assay. Type of data set: functional, cell-based.

Data set [8] has as its target T3, Glycerophosphocholine cholinephosphodiesterase ENPP6 (Homo sapiens) (UniProt Q6UWR7).
T3 sequence (whole entry): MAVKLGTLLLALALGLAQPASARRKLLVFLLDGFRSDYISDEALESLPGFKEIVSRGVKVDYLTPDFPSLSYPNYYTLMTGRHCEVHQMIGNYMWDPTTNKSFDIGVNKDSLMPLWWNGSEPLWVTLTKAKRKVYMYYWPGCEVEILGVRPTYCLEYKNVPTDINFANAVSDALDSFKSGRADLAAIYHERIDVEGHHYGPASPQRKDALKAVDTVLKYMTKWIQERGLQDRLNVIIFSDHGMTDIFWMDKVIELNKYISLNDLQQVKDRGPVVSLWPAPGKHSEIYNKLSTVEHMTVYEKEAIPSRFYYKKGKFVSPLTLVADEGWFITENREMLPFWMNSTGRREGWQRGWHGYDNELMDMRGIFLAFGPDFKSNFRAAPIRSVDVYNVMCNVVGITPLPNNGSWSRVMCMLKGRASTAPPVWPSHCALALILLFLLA
The experiment in a line: Inhibition of ENPP6 (unknown origin) using pNPPC as substrate measured every 2 mins for 1 hr by […]. Summed up:
as §1

In data set [9] the target is T4, Lysophosphatidic acid receptor 1 (Homo sapiens, UniProt Q92633). The experiment in a line: Antagonist activity at LPA1 receptor (unknown origin) expressed in rat RH7777 cells assessed as inhibition of LPA-induced intracellular calcium level measured every 3.42 secs for 70 secs by Fura-2-AM dye based fluorescence assay. Type of data set: functional, cell-based.
In data set [10] the target is T1, Autotaxin. The experiment in a line: Competitive inhibition of recombinant human C-terminal FLAg-tagged ATX expressed in baculovirus infected sf9 cells using varying levels of FRET based FS-3 substrate at 0.5 to 2 times IC50 measured every 2 mins for 1 hr by Michaelis-Menten plot analysis.
For data set [11], the target named is T1, Autotaxin. The experiment in a line: Inhibition of ATX (unknown origin) expressed in human A2058 cells assessed as inhibition of LPC-induced cell invasion after 20 hrs by calcein-AM dye based matrigel-mediated Boyden chamber assay.
Data set [12] deals with T1, Autotaxin. Nature of the data set: Inhibition of ATX (unknown origin) expressed in human A2058 cells assessed as inhibition of LPC-induced cell invasion at 10 uM after 20 hrs by calcein-AM dye based matrigel-mediated Boyden chamber assay.
The nature of data set [13]: Stability in mouse 4T1 cells assessed as parent compound remaining at 10 uM after 40 hrs by LC-MS/MS method. To be noted: read-out: Stability. Type of data set: ADME, cell-based. Summed up:
(§2)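 4T1 cells (1 × 10^4/well) attached overnight, then 10 μM compound in DMEM with 1% charcoal-stripped FBS (0.1% DMSO final); quadruplicate samples at 0, 16, 40 h, centrifuged, diethyl ether extracted twice, LC-MS/MS peak areas normalized to 0 h.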

In data set [14] the target is T5, Lysophosphatidic acid receptor 3 (Homo sapiens) (UniProt Q9UBY5).
T5 sequence (whole entry): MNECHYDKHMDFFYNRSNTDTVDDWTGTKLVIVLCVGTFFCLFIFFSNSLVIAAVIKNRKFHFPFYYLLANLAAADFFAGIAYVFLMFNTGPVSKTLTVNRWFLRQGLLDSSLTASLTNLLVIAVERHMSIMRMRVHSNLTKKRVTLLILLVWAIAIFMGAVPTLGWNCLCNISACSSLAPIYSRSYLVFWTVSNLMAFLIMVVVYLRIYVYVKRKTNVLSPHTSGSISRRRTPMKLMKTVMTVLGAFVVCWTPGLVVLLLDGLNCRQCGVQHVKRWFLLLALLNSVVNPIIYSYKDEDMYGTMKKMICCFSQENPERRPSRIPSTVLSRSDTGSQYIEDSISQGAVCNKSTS
Nature of the data set: Antagonist activity at LPA3 receptor (unknown origin) expressed in rat RH7777 cells assessed as inhibition of LPA-induced intracellular calcium level up to 100 uM measured every 3.42 secs for 70 secs by Fura-2-AM dye based fluorescence assay. It is filed as functional, cell-based.

Data set [15] in a line: Stability in mouse 4T1 cells assessed as parent compound remaining at 10 uM after 16 hrs by LC-MS/MS method. It is filed as ADME, cell-based. The conditions noted are these: read-out: Stability. The gist of the method:
as §2

The target of data set [16] is T1, Autotaxin. Nature of the data set: Inhibition of ATX (unknown origin).
Data set [17] concerns the target T4, Lysophosphatidic acid receptor 1. The experiment in a line: Agonist activity at LPA1 receptor (unknown origin) expressed in rat RH7777 cells assessed as increase in intracellular calcium level measured every 3.42 secs for 70 secs by Fura-2-AM dye based fluorescence assay. Type of data set: functional, cell-based.

The structures appear in SMILES notation. Activity calls are given as the source filed them. The rule behind the calls is not given here.

T4 sequence (Q92633 whole entry): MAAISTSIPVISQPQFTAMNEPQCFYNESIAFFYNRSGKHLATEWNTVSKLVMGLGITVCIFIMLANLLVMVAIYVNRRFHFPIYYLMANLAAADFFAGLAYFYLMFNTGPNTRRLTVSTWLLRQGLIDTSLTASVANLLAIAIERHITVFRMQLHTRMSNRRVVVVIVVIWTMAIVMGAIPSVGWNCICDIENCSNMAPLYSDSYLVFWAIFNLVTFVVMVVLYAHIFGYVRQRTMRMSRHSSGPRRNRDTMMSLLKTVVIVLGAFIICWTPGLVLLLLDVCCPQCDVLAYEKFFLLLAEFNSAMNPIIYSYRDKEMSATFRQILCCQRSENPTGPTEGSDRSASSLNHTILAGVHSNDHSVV
Lysophosphatidic acid receptor 2 (Homo sapiens), sequence (Q9HBW0 whole entry): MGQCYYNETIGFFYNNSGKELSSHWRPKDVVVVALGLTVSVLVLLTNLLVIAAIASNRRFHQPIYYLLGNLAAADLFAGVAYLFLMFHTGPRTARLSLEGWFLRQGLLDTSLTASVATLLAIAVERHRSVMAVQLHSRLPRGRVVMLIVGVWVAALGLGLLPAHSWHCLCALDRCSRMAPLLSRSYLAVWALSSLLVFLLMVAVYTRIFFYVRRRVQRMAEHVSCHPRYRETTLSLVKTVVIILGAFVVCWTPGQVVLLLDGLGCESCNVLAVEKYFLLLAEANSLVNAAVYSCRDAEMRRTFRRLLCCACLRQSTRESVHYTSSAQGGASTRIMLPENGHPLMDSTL
Lysophosphatidic acid receptor 5 (Homo sapiens), sequence (Q9H1C0 whole entry): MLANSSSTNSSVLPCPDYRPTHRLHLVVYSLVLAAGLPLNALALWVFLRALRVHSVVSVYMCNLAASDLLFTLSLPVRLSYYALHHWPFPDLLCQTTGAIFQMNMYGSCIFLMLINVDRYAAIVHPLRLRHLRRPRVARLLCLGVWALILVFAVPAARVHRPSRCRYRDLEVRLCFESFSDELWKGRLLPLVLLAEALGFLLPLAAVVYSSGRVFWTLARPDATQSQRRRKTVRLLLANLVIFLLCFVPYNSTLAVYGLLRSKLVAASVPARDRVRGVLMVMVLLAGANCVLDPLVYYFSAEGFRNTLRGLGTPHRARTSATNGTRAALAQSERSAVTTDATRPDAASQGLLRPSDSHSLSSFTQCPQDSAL
Lysophosphatidic acid receptor 4 (Homo sapiens), sequence (Q99677 whole entry): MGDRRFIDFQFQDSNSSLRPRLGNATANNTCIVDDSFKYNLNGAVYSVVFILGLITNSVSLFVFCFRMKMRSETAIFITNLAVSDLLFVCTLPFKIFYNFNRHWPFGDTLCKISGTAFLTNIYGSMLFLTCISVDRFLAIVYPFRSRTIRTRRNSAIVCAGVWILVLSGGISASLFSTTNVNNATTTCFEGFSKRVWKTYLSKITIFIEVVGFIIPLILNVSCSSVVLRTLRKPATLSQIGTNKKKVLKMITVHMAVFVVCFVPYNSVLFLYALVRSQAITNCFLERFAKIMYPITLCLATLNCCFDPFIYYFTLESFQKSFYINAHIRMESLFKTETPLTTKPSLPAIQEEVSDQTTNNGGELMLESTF

`O=S(=O)(c1cc(C(=S)Nc2cc(F)c(F)c(F)c2)c(Cl)cc1Cl)N1CCOCC1`: in [1], the result was Active. Besides, in data set [2], the Activity entry was “Toxic”. The inhibition result in [3], in [4], in [5], in data set [6], in data set [7] and in data set [8] was “inactive” throughout. Also, the inhibition entry in data set [14] is “inactive”. The IC50 result in data set [9] is listed as “Not Active”. Moreover, the inhibition entry in data set [10] and in [12] was “Active” in each case. The inhibition result in [11] was “Dose-dependent effect”. Also, the remaining at 40 h, 10 µM in data set [13] came out at 102%. For the same molecule, in data set [15], the remaining at 16 h, 10 µM stood at 93.2%.
As to `O=C(Nc1cccc(F)c1)c1cc(S(=O)(=O)N2CCOCC2)c(Cl)cc1Cl`, the inhibition result in data set [3], in data set [5] and in data set [8] was “inactive” throughout. For the same molecule, in [10], the inhibition result is “Active”. Further, the remaining at 40 h, 10 µM in [13] amounted to 79.5%. Moreover, in data set [16], the IC50 came out at 0.116 µM. The remaining at 16 h, 10 µM in [15] worked out at 79.7%.
For the molecule `CCCCCCCC/C=C\CCCCCCCC(=O)OCC(O)COP(=O)(O)O` (stereo not drawn), the EC50 in [17] was determined as 0.08 µM.

The values above are taken from ChEMBL document CHEMBL3997796 (J Med Chem, 2017).
